Experiments:
DC3F/AD [1] = assay: Percent of cell viability remaining after incubating with a 10 uM concentration; format: functional, Cricetulus griseus
Procedure, shortened: (§1)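 Cells were grown with modulator alone for 4 days under the same conditions as the chemosensitivity assay, and read by MTT. Viability = (absorbance with modulator/absorbance of control cells) × 100. "tox" marks viability below 25%.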

KB [2] = assay: Percent of cell viability remaining after incubating the cells with the modulator alone; format: functional, Homo sapiens; parameters: concentration or dose not given beside the values; procedure, shortened: as §1
KB [3] = assay: In vitro activity in KB-A1 cell line activity expressed as fold reversion (Ratio of IC50(adriamycin alone) / IC50(adriamycin + modulator) at a concentration of 5 uM; format: functional, Homo sapiens
Procedure, shortened: (§2)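 Human epidermoid KB-A1 cells (Pgp-overexpressing) were grown in RPMI 1640 with 10% FCS and 10 mM HEPES (pH 7.4). They were exposed for 4 days to adriamycin (nine graded concentrations, in triplicate) with or without 5 μM modulator. IC50 was read by the MTT assay. Fold reversion = IC50(ADR alone)/IC50(ADR + modulator).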

DC3F/AD [4] = assay: In vitro activity in DC-3F/AD cell line(Ratio of IC50(actinomycin D alone) / IC50(actinomycin D + modulator) at a concentration of 5 uM
DC3F/AD [5] = assay: In vitro activity in DC-3F/AD cell line Ratio of IC50(actinomycin D alone) / IC50(actinomycin D + modulator) at a concentration of 10 uM
DC3F/AD [6] = assay: Percent of cell viability remaining after incubating the cells with the modulator alone a concentration of 5 uM; format: functional, Cricetulus griseus; procedure, shortened: as §1
DC3F/AD [7] = assay: Increase in adriamycin uptake in modulator-treated cells relative to untreated cells at a concentration of 5 uM; format: functional, Cricetulus griseus
Procedure, shortened: (§3)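 DC-3F/AD or KB-A1 cells (5 × 10⁶/mL) were incubated at 37 °C for 5 h with 50 μM adriamycin plus modulator (2.5–10 μM range). ADR fluorescence of 10 000 cells was read by flow cytometry at 4 °C with 488 nm argon-laser excitation. The value is the increase in mean fluorescence of treated cells over untreated cells.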

KB [8] = assay: Increase in adriamycin uptake in modulator-treated cells relative to untreated KB-A1 cells at a concentration of 5 uM; format: functional, Homo sapiens; procedure, shortened: as §3
DC3F/AD [9] = assay: Increase in adriamycin uptake in modulator-treated cells relative to untreated cells at a concentration of 10 uM; format: functional, Cricetulus griseus; procedure, shortened: as §3
P388 [10] = assay: Antitumor activity of vincristine against P388 leukemia cell line in mice at a dose of 50 mg/kg.; format: functional, Mus musculus
P388 [11] = assay: Antitumor activity of vincristine against P388 leukemia cell line in mice at a dose of 100 mg/kg.; format: functional, Mus musculus
KB [12] = assay: Compound was evaluated for the in vitro activity in KB-A1 cell line)Activity expressed as fold reversion (Ratio of IC50(adriamycin alone) / IC50(adriamycin + modulator) at a concentration of 5 uM; format: functional, Homo sapiens; procedure, shortened: as §2
KB [13] = assay: Compound was evaluated for the in vitro activity in KB-A1 cell line. Activity expressed as fold reversion (Ratio of IC50(adriamycin alone) / IC50(adriamycin + modulator) at a concentration of 5 uM; format: functional, Homo sapiens; procedure, shortened: as §2
P388/VCR = assay: Antitumor activity of vincristine against P388/VCR leukemia in mice at a dose of 50 mg/kg.; format: functional, Mus musculus

Row | Compound | Viability (DC3F/AD [1]) [%] | Viability (KB [2]) [%] | Fold reversion (KB [3]) | Fold reversion (DC3F/AD [4]) | Fold reversion (DC3F/AD [5]) | Viability (DC3F/AD [6]) [%] | Increase (DC3F/AD [7]) | Increase (KB [8]) | Increase (DC3F/AD [9]) | T/C (P388 [10]) [%] | T/C (P388 [11]) [%] | Fold reversion (KB [12]) | Fold reversion (KB [13]) | T/C (P388/VCR) [%]
1 | C=CCNc1nc(NCC=C)nc(N2CCC(NCC3c4ccccc4CCc4ccccc43)CC2)n1 | 54 | 68 | 252 | 3144 | 6021 | 98 | 33 | 53.6 | 38.3 | 161 | 167 |  |  | 
2 | C=CCNc1nc(NCC=C)nc(N2CCC(NC3c4ccccc4CCc4ccccc43)CC2)n1 | 91 | 74 | 91 | 755 | 1626 | 99 | 34.3 | 34.2 | 39.7 |  |  |  |  | 
3 | C=CCNc1nc(NCC=C)nc(N2CCC(NCC(c3ccccc3)S(=O)(=O)c3ccccc3)CC2)n1 (centres undefined) | 92 | 115 |  | 139 | 817 | 107 | 21.2 | 41.9 | 29 |  |  | 277 |  | 
4 | C=CCNc1nc(NCC)nc(N2CCC(NCC3c4ccccc4CCc4ccccc43)CC2)n1 | 64 | 58 | 201 | 2499 | 10684 | 114 | 23.1 | 45.9 | 24.9 | 190 | 174 |  |  | 
5 | C=CCNc1nc(Cl)nc(N2CCC(NCC3c4ccccc4CCc4ccccc43)CC2)n1 | 96 | 63 |  | 850 | 2205 | 96 | 21.6 | 33.8 | 27.5 |  |  | 236 |  | 
6 | C=CCNc1nc(OC)nc(N2CCC(NCC3c4ccccc4CCc4ccccc43)CC2)n1 | 79 | 91 | 138 | 1092 | 1078 | 86 | 23.9 | 40.7 | 28.5 |  |  |  |  | 
7 | C=CCNc1nc(NCC=C)nc(N2CCC(CNC3c4ccccc4CCc4ccccc43)CC2)n1 | 72 | 105 | 126 | 173 | 544 | 96 | 14 | 29.8 | 20.5 |  |  |  |  | 
8 | C=CCNc1nc(NCC=C)nc(NCCN2CCN(C3c4ccccc4CCc4ccccc43)CC2)n1 |  |  |  |  | <25 |  | 10.2 | 26.2 | 10.5 |  |  |  | <25 | 
9 | C=CCNc1nc(NCC=C)nc(N2CCC(NCC(c3ccc(F)cc3)C3CCCCC3)CC2)n1 (centres undefined) |  | 71 | 142 | 1009 | <25 | 85 | 30.1 | 48.1 | 34.6 |  |  |  |  | 
10 | C=CCNc1nc(NCC=C)nc(N2CCC(NCC3c4ccccc4Oc4ccccc43)CC2)n1 | 85 | 106 | 140 | 844 | 2584 | 91 | 19.4 | 43.9 | 25.7 |  |  |  |  | 
11 | C=CCN(CC=C)c1nc(N(CC=C)CC=C)nc(N2CCC(NCC(c3ccccc3)c3ccccc3)CC2)n1 | 65 | 78 |  | 1 | 1 | 74 |  |  |  |  |  | 1 |  | 
12 | C=CCNc1nc(NCC=C)nc(N2CCC(NCC3c4ccccc4CSc4ccccc43)CC2)n1 (centres undefined) | 72 | 108 | 393 | 867 | 6046 | 83 | 33.5 | 57.3 | 32.6 |  |  |  |  | 
13 | C=CCNc1nc(NCC=C)nc(N2CCC(N(C)CC3c4ccccc4CCc4ccccc43)CC2)n1 | 69 | 111 | 118 | 834 | 3035 | 70 | 17.8 | 25.6 | 21.8 |  |  |  |  | 
14 | CN(C)c1nc(N(C)C)nc(N2CCC(NCC3c4ccccc4CCc4ccccc43)CC2)n1 | 66 | 28 | 7 | 187 | 544 | 71 | 29.4 | 16.4 | 30.6 |  |  |  |  | 
15 | C=CCNc1nc(NCC=C)nc(N2CCC(NCC3c4ccccc4-c4ccccc43)CC2)n1 | 75 | 42 | 57 | 170 | 589 | 78 | 19.6 | 20.6 | 23.2 |  |  |  |  | 
16 | C=CCNc1nc(NCC=C)nc(N2CCC(NCC3c4ccccc4C=Cc4ccccc43)CC2)n1 |  | 31 | 640 | 1420 | <25 | 86 | 24.5 | 59.2 | 25.8 | 196 | 172 |  |  | 
17 | C=CCNc1nc(NCC=C)nc(N2CCC(NC3CC4c5ccccc5C3c3ccccc34)CC2)n1 (centres undefined) | 102 | 133 | 118 | 1638 | 4264 | 98 | 32.9 | 43.8 | 35.9 |  |  |  |  | 
18 | C=CCNc1nc(NCC=C)nc(N2CCN(C3c4ccccc4CCc4ccccc43)CC2)n1 | 87 | 108 |  | 309 | 455 | 92 | 16.9 | 11.2 | 19.3 |  |  |  | 36 | 
19 | C=CCNc1nc(NCC=C)nc(N2CCC(NCC3c4ccccc4CCCc4ccccc43)CC2)n1 |  | 89 | 177 | 2951 | <25 | 105 | 22.3 | 44.1 | 21.6 | 173 | 186 |  |  | 
20 | C=CCNc1nc(NCC=C)nc(N2CCC(NCC3c4ccccc4NC(=O)c4ccccc43)CC2)n1 (centres undefined) | 100 | 113 | 315 | 2 | 583 | 106 | 2.2 | 48.4 | 41.5 |  |  |  |  | 
21 | C=CCNc1nc(NCC=C)nc(NCC2CCN(C3c4ccccc4CCc4ccccc43)CC2)n1 | 49 | 97 | 10 | 10 | 46 | 71 | 10.1 | 1.9 | 17.4 |  |  |  |  | 
22 | C=CCNc1nc(NC)nc(N2CCC(NCC3c4ccccc4COc4ccccc43)CC2)n1 (centres undefined) | 75 | 107 | 183 | 600 | 2203 | 54 | 16.8 | 35 | 21.5 | 181 | 163 |  |  | 170
23 | C=CCNc1nc(NCC=C)nc(N2CCN(NCC3c4ccccc4CCc4ccccc43)CC2)n1 | 81 | 96 |  | 329 | 1159 | 87 | 21.1 | 22.8 | 28.2 |  |  | 93 |  | 
24 | C=CCNc1nc(NCC=C)nc(NCC(O)CN2CCN(C3c4ccccc4CCc4ccccc43)CC2)n1 (centres undefined) |  |  |  | <25 | <25 |  | 24.3 | 29.2 | 27.6 |  |  |  | <25 | 

Source: ChEMBL document CHEMBL1126298, “New triazine derivatives as potent modulators of multidrug resistance” (1992)
